SMILES strings stand for the structures. Active and inactive are the calls of the source. No cut-off for these calls is given here.

Data set [1] concerns Mus musculus. The data set can be described thus: Antialzheimer activity in 5XFAD mouse assessed as reduction in plaque pathology in […] cortex at 600 ppm administered as rodent chow starting from 1.5 months and measured after 5 months by immunolabeling based confocal microscopic analysis. Particulars: route po, time 3.5 months. Type of data set: functional, organism-based. The method, boiled down: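 5xFAD mice received 600 ppm PLX3397 in AIN-76A chow from 1.5 to 5 months of age. Brain sections were stained with Thio-S for dense-core plaques and immunolabeled for IBA1, then examined by confocal microscopy.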

The nature of data set [2]: Drug concentration in 5XFAD mouse brain at 75 ppm administered as rodent chow starting from 1.5 months and measured after 5 months. Type of data set: ADME, tissue-based. The note with it: route po, time 3.5 months, read-out: Ct. The method, boiled down: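 WT or 5xFAD mice were fed PLX3397 in AIN-76A chow at 600 ppm or 75 ppm from 1.5 to 5 months of age. Terminal brain and plasma drug concentrations were determined at study end.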

Data set [3] has as its target Calcium/calmodulin-dependent protein kinase type IV (Homo sapiens, UniProt Q16566). Nature of the data set: Inhibition of CAMK4 (unknown origin).
Data set [4] addresses Casein kinase I isoform gamma-1 (Homo sapiens, UniProt Q9HCP0). Nature of the data set: Inhibition of CSNK1G1 (unknown origin).
The target of data set [5] is Dual specificity tyrosine-phosphorylation-regulated kinase 3 (Homo sapiens, UniProt O43781). Nature of the data set: Inhibition of DYRK3 (unknown origin).
In data set [6] the target is Testis-specific serine/threonine-protein kinase 2 (Homo sapiens, UniProt Q96PF2). The data set can be described thus: Inhibition of STK22B (unknown origin).
Data set [7] is described as follows: Half-life in dog at 1.00 mg/kg, iv administered as single dose. Type of data set: ADME, organism-based, Canis lupus familiaris. The note with it: in vivo.
Data set [8] can be described thus: Drug concentration in wildtype mouse brain at 1200 ppm administered as rodent chow for 10 to 24 weeks. Particulars: in vivo, po, time 10-24 weeks, read-out: Ct. Type of data set: ADME, tissue-based. The method, boiled down:
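WT or 5xFAD mice were started at 1.5 months of age on PLX5622 formulated at 1200 ppm in AIN-76A chow, with control chow as comparison. Feeding ran for 10 or 24 weeks. Terminal plasma and brain drug levels were then measured. Groups were sex-balanced and compared by two-tailed independent t-test.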

Data set [9] in a line: Toxicity in wildtype mouse assessed as number of platform entry at 1200 ppm administered as rodent chow for 10 to 24 weeks by Morris water maze test (reference value: 0 to 5). The note with it: in vivo, po, time 10-24 weeks.
In data set [10] the target is T1, Macrophage colony-stimulating factor 1 receptor (Mus musculus) (UniProt P09581).
T1 sequence (whole entry): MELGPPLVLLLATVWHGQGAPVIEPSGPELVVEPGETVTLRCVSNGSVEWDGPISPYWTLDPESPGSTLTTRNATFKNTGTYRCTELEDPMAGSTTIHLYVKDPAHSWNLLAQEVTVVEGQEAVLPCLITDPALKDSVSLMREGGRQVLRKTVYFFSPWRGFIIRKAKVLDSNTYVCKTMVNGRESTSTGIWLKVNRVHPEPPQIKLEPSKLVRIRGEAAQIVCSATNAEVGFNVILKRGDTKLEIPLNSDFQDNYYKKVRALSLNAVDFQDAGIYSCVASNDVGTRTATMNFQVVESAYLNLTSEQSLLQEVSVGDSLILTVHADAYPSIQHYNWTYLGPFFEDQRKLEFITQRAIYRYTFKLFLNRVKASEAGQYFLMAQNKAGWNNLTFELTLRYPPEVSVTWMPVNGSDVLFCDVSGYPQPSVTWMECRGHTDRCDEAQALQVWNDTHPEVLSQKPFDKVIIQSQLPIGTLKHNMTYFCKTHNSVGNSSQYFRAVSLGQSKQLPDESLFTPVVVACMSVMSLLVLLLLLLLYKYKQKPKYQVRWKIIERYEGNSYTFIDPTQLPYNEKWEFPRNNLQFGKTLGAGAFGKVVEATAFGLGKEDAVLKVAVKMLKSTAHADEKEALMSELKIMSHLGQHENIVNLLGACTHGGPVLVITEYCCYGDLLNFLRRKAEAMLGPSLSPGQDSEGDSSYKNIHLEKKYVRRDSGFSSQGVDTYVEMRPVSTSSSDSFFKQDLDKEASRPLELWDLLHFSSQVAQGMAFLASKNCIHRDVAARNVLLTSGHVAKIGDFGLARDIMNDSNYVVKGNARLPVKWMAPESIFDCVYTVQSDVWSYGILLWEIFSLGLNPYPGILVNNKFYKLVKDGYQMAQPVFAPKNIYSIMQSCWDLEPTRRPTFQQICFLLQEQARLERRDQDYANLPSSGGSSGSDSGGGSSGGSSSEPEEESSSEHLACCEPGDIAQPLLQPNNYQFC
The data set can be described thus: In vivo inhibition of CSF1R in wildtype mouse assessed as microglial elimination in thalamus at 1200 ppm administered as rodent chow for 10 weeks by […] based confocal microscopic analysis. Type of data set: functional. The note with it: route po.

In data set [11] the target is T1, Macrophage colony-stimulating factor 1 receptor (Mus musculus). Nature of the data set: In vivo inhibition of CSF1R in wildtype mouse assessed as number of GFAP positive cell per FOV in somatosensory cortex at 1200 ppm administered as rodent chow for 10 to 24 weeks by immunolabelling based confocal microscopic analysis (reference value: 4 to 34). Particulars: route po, time 10-24 weeks. Type of data set: functional.

Data set [12] in a line: Effect on Ctsz gene expression in wild type mouse hippocampus at 1200 ppm administered as rodent chow starting from 1.5 months and measured after 7 months by RNA-Seq analysis (reference value: 13.821 to 22.84 RPKM). Type of data set: functional. Particulars: route po, time 5.5 months, 4015 h.
Data set [13] in a line: Effect on Itgax gene expression in 5XFAD mouse thalamus at 1200 ppm administered as rodent chow starting from 1.5 months and measured after 7 months by RNA-Seq analysis (reference value: 1.842 to 2.823 RPKM). Type of data set: functional. The note with it: route po, time 5.5 months, 4015 h.
The test system of data set [14] is Mus musculus. Nature of the data set: Prevention of Tmem119 gene upregulation in 5XFAD mouse hippocampus at 1200 ppm administered as rodent chow starting from 1.5 months and measured after 7 months by Nanostring analysis. Type of data set: functional, tissue-based. The note with it: route po, time 5.5 months.
Data set [15] deals with T1, Macrophage colony-stimulating factor 1 receptor (Mus musculus). Nature of the data set: In vivo inhibition of CSF1R in wildtype mouse assessed as number of Iba1 positive cells per FOV in somatosensory cortex at 1200 ppm administered as rodent chow starting from 1.5 months to 4 months followed by compound removal and measured after 1 months by immunolabelling based confocal microscopic analysis (reference value: 304 to 351). Type of data set: functional. Particulars: route po, time 2.5 months.

Sequence of Dual specificity tyrosine-phosphorylation-regulated kinase 3 (O43781 whole entry): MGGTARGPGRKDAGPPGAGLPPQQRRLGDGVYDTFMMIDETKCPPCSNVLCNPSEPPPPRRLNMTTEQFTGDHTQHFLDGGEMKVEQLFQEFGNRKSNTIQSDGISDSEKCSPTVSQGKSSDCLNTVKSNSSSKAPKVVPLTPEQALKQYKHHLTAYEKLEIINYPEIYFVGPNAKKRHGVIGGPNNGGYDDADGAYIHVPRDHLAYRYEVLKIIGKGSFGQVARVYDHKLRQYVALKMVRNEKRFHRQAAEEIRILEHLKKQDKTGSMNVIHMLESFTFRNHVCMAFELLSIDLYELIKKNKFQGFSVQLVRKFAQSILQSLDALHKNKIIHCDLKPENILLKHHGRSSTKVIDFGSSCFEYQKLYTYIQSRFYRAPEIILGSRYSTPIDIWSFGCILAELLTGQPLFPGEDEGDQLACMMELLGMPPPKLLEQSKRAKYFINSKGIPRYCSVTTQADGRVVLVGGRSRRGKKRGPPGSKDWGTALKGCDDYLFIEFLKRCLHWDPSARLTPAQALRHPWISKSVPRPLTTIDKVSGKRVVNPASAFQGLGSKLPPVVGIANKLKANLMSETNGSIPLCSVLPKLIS
Sequence of Casein kinase I isoform gamma-1 (Q9HCP0 whole entry, canonical isoform): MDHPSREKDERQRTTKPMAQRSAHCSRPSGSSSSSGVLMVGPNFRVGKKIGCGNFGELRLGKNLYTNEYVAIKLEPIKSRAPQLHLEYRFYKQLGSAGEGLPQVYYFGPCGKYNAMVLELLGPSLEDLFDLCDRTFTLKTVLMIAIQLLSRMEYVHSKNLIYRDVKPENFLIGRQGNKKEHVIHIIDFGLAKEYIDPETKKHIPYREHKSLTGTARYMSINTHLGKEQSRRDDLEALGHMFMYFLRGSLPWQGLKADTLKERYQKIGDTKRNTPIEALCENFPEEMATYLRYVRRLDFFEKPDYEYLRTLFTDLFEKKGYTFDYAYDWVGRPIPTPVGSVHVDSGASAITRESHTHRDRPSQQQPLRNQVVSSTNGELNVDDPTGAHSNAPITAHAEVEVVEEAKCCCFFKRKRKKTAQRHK
Sequence of Calcium/calmodulin-dependent protein kinase type IV (Q16566 whole entry, canonical isoform): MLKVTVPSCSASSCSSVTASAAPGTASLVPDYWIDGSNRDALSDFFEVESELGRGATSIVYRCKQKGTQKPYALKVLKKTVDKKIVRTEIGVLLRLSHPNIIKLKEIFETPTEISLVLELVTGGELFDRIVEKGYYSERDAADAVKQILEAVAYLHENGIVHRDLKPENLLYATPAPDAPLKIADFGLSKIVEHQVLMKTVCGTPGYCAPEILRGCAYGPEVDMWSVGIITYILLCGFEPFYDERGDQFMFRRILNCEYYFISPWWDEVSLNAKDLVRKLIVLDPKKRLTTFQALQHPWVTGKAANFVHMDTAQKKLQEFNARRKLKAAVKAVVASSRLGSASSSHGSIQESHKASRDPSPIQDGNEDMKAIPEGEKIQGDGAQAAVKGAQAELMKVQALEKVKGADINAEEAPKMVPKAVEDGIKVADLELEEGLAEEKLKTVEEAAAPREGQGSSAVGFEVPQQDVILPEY
Sequence of Testis-specific serine/threonine-protein kinase 2 (Q96PF2 whole entry): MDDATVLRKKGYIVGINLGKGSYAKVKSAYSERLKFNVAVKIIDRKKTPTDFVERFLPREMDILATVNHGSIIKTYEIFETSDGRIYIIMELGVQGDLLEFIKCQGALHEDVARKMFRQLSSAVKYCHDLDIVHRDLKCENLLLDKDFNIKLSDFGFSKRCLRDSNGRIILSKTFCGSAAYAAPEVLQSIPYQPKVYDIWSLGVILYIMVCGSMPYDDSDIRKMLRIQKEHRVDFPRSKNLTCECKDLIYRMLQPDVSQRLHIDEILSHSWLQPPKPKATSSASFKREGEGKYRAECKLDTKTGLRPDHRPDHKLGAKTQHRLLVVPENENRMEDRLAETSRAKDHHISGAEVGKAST

Regarding `FC(F)(F)c1ccc(CNc2ccc(Cc3c[nH]c4ncc(Cl)cc34)cn2)cn1` [PEXIDARTINIB], the outcome in the data set on Mus musculus [1] was Active. The concentration at 2555 h in [2] is 600 nM.

The term IC50 denotes the point on the concentration scale where inhibition reaches its midpoint. One may read the half-life as the time in which the quantity being followed falls by half. The low end stands for rapid decline, the high end for slow decline. In the case of `COc1ncc(F)cc1CNc1ccc(Cc2c[nH]c3ncc(C)cc23)c(F)n1` [PLX-5622], the concentration for half-maximal inhibition (IC50) in data set [3], in data set [4], in [5] and in data set [6] was above 1000 nM in each case. Besides, the half-life in [7] is 15 h. The concentration in data set [8] turned out to be 3350 nM. Besides, the Activity in data set [9] is 1; in [11] it was 5; in data set [12], 14.33 RPKM; in data set [13], 0.043 RPKM; in [15], 108. Moreover, the inhibition entry in [10] is “inactive”. Further, the outcome in the data set on Mus musculus [14] was Active.
